Measured values published in ChEMBL document CHEMBL5058577, “EUbOPEN Chemogenomics Library 2 (Multiplex)” (2022).

Test system: Fibroblast
Assay: Multiplex assay against human fibroblast
Assay type: toxicity, cell-based
Method in brief: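 Compound was added to live cells that had been stained at seeding with Hoechst33342, BioTracker Green Microtubule Cytoskeleton Dye, MitoTracker Red and Annexin V Alexa Fluor 680, and imaging followed on a CQ1 microscope at 37°C and 5% CO2. CellPathfinder machine-learning gating divided cells into Hoechst high-intensity objects or normal cells, normal cells into healthy, pyknosed or fragmented nuclei, and pyknosed cells into mitotic or apoptotic. Tubulin, mitochondrial-mass and membrane-permeability phenotypes are per cents of healthy-nucleus cells.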

[1] = 12 h, 1 µM, compound concentration 1 uM, replicate 1
[2] = 12 h, 1 µM, compound concentration 1 uM, replicate 2
[3] = 12 h, 10 µM, compound concentration 10 uM, replicate 1
[4] = 12 h, 10 µM, compound concentration 10 uM, replicate 2
[5] = 24 h, 1 µM, compound concentration 1 uM, replicate 1
[6] = 24 h, 1 µM, compound concentration 1 uM, replicate 2
[7] = 24 h, 10 µM, compound concentration 10 uM, replicate 1
[8] = 24 h, 10 µM, compound concentration 10 uM, replicate 2
[9] = 48 h, 1 µM, compound concentration 1 uM, replicate 1
[10] = 48 h, 1 µM, compound concentration 1 uM, replicate 2
[11] = 48 h, 10 µM, compound concentration 10 uM, replicate 1
[12] = 48 h, 10 µM, compound concentration 10 uM, replicate 2

CC(C)c1noc(N2CCC(COc3ccc(-c4ccc(S(C)(=O)=O)cc4)nc3)CC2)n1 [GSK-1292263]
Population Apoptotic (%) [1]: 38% | Population Fragmented Nuclei (%) [1]: 14% | Population Healthy Nuclei (%) [1]: 74% | Population Hoechst High Intensity Objects (%) [1]: 2% | Population Membrane Permeable-Phenotype (%) [1]: 0% | Population Mitochondria Different-Phenotype (%) [1]: 1% | Population Mitotic Cells (%) [1]: 61% | Population Normal (%) [1]: 97% | Population Pyknosed Nuclei (%) [1]: 11% | Population Tubulin-Different-Phenotype (%) [1]: 21% | Total Cell Count [1]: 189 | Population Apoptotic (%) [2]: 29% | Population Fragmented Nuclei (%) [2]: 18% | Population Healthy Nuclei (%) [2]: 50% | Population Hoechst High Intensity Objects (%) [2]: 6% | Population Membrane Permeable-Phenotype (%) [2]: 4% | Population Mitochondria Different-Phenotype (%) [2]: 5% | Population Mitotic Cells (%) [2]: 70% | Population Normal (%) [2]: 93% | Population Pyknosed Nuclei (%) [2]: 31% | Population Tubulin-Different-Phenotype (%) [2]: 41% | Total Cell Count [2]: 149 | Population Apoptotic (%) [3]: 39% | Population Fragmented Nuclei (%) [3]: 8% | Population Healthy Nuclei (%) [3]: 65% | Population Hoechst High Intensity Objects (%) [3]: 3% | Population Membrane Permeable-Phenotype (%) [3]: 1% | Population Mitochondria Different-Phenotype (%) [3]: 5% | Population Mitotic Cells (%) [3]: 60% | Population Normal (%) [3]: 96% | Population Pyknosed Nuclei (%) [3]: 26% | Population Tubulin-Different-Phenotype (%) [3]: 39% | Total Cell Count [3]: 162 | Population Apoptotic (%) [4]: 35% | Population Fragmented Nuclei (%) [4]: 26% | Population Healthy Nuclei (%) [4]: 45% | Population Hoechst High Intensity Objects (%) [4]: 2% | Population Membrane Permeable-Phenotype (%) [4]: 6% | Population Mitochondria Different-Phenotype (%) [4]: 10% | Population Mitotic Cells (%) [4]: 64% | Population Normal (%) [4]: 97% | Population Pyknosed Nuclei (%) [4]: 27% | Population Tubulin-Different-Phenotype (%) [4]: 61% | Total Cell Count [4]: 145 | Population Apoptotic (%) [5]: 50% | Population Fragmented Nuclei (%) [5]: 9% | Population Healthy Nuclei (%) [5]: 78% | Population Hoechst High Intensity Objects (%) [5]: 3% | Population Membrane Permeable-Phenotype (%) [5]: 1% | Population Mitochondria Different-Phenotype (%) [5]: 0% | Population Mitotic Cells (%) [5]: 50% | Population Normal (%) [5]: 96% | Population Pyknosed Nuclei (%) [5]: 11% | Population Tubulin-Different-Phenotype (%) [5]: 17% | Total Cell Count [5]: 182 | Population Apoptotic (%) [6]: 44% | Population Fragmented Nuclei (%) [6]: 20% | Population Healthy Nuclei (%) [6]: 53% | Population Hoechst High Intensity Objects (%) [6]: 7% | Population Membrane Permeable-Phenotype (%) [6]: 4% | Population Mitochondria Different-Phenotype (%) [6]: 2% | Population Mitotic Cells (%) [6]: 55% | Population Normal (%) [6]: 92% | Population Pyknosed Nuclei (%) [6]: 25% | Population Tubulin-Different-Phenotype (%) [6]: 41% | Total Cell Count [6]: 142 | Population Apoptotic (%) [7]: 52% | Population Fragmented Nuclei (%) [7]: 12% | Population Healthy Nuclei (%) [7]: 67% | Population Hoechst High Intensity Objects (%) [7]: 2% | Population Membrane Permeable-Phenotype (%) [7]: 1% | Population Mitochondria Different-Phenotype (%) [7]: 5% | Population Mitotic Cells (%) [7]: 47% | Population Normal (%) [7]: 97% | Population Pyknosed Nuclei (%) [7]: 20% | Population Tubulin-Different-Phenotype (%) [7]: 50% | Total Cell Count [7]: 168 | Population Apoptotic (%) [8]: 46% | Population Fragmented Nuclei (%) [8]: 21% | Population Healthy Nuclei (%) [8]: 55% | Population Hoechst High Intensity Objects (%) [8]: 3% | Population Membrane Permeable-Phenotype (%) [8]: 10% | Population Mitochondria Different-Phenotype (%) [8]: 10% | Population Mitotic Cells (%) [8]: 53% | Population Normal (%) [8]: 96% | Population Pyknosed Nuclei (%) [8]: 23% | Population Tubulin-Different-Phenotype (%) [8]: 56% | Total Cell Count [8]: 123 | Population Apoptotic (%) [9]: 66% | Population Fragmented Nuclei (%) [9]: 19% | Population Healthy Nuclei (%) [9]: 74% | Population Hoechst High Intensity Objects (%) [9]: 3% | Population Membrane Permeable-Phenotype (%) [9]: 0% | Population Mitochondria Different-Phenotype (%) [9]: 1% | Population Mitotic Cells (%) [9]: 33% | Population Normal (%) [9]: 96% | Population Pyknosed Nuclei (%) [9]: 6% | Population Tubulin-Different-Phenotype (%) [9]: 22% | Total Cell Count [9]: 193 | Population Apoptotic (%) [10]: 54% | Population Fragmented Nuclei (%) [10]: 27% | Population Healthy Nuclei (%) [10]: 47% | Population Hoechst High Intensity Objects (%) [10]: 8% | Population Membrane Permeable-Phenotype (%) [10]: 13% | Population Mitochondria Different-Phenotype (%) [10]: 4% | Population Mitotic Cells (%) [10]: 45% | Population Normal (%) [10]: 91% | Population Pyknosed Nuclei (%) [10]: 24% | Population Tubulin-Different-Phenotype (%) [10]: 55% | Total Cell Count [10]: 156 | Population Apoptotic (%) [11]: 63% | Population Fragmented Nuclei (%) [11]: 13% | Population Healthy Nuclei (%) [11]: 65% | Population Hoechst High Intensity Objects (%) [11]: 2% | Population Membrane Permeable-Phenotype (%) [11]: 0% | Population Mitochondria Different-Phenotype (%) [11]: 8% | Population Mitotic Cells (%) [11]: 36% | Population Normal (%) [11]: 97% | Population Pyknosed Nuclei (%) [11]: 20% | Population Tubulin-Different-Phenotype (%) [11]: 48% | Total Cell Count [11]: 164 | Population Apoptotic (%) [12]: 50% | Population Fragmented Nuclei (%) [12]: 31% | Population Healthy Nuclei (%) [12]: 51% | Population Hoechst High Intensity Objects (%) [12]: 0% | Population Membrane Permeable-Phenotype (%) [12]: 9% | Population Mitochondria Different-Phenotype (%) [12]: 14% | Population Mitotic Cells (%) [12]: 50% | Population Normal (%) [12]: 100% | Population Pyknosed Nuclei (%) [12]: 17% | Population Tubulin-Different-Phenotype (%) [12]: 76% | Total Cell Count [12]: 125
